Results reported in ChEMBL document CHEMBL1268917, “Synthesis and biological evaluation of radio-iodinated benzimidazoles as SPECT imaging agents for NR2B subtype of NMDA receptor” (Bioorg Med Chem, 2010).

Columns and labels:
Blood [1] = test: Biodistribution in ddY mouse blood assessed per gram of tissue at 14.8 kBq, iv after 5 mins; format: ADME, organism-based; conditions: in vivo
Outline: (§1)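 Killed at set times after injection; organs and blood removed, weighed, gamma counted. Data as % injected dose per gram tissue, mean SD, n = 5–6.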

Kidney [2] = test: Biodistribution in ddY mouse kidney assessed per gram of tissue at 14.8 kBq, iv after 180 mins; format: ADME, organism-based; conditions: in vivo, 3 h; outline: as §1
Brain [3] = test: Biodistribution in ddY mouse brain assessed per gram of tissue at 148 kBq, iv after 180 mins in presence of 200 mg/kg, iv of probenecid administered 30 mins before compound challenge (reference value: 0.44 +/- 0.06 %); conditions: in vivo, 3 h
Heart [4] = test: Biodistribution in ddY mouse heart assessed per gram of tissue at 14.8 kBq, iv after 360 mins; format: ADME, organism-based; conditions: in vivo, 6 h; outline: as §1
Stomach [5] = test: Biodistribution in ddY mouse stomach assessed per gram of tissue at 14.8 kBq, iv after 0.5 mins; format: ADME, organism-based; conditions: in vivo
Outline: (§2)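 Radioiodinated tracer (14.8 kBq) injected via tail vein into male ddY mice (6 weeks, 30–35 g). Organs removed at set times after injection, weighed and gamma-counted; uptake expressed as % injected dose per gram tissue, mean ± SD, n = 5–6.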

Blood [6] = test: Biodistribution in ddY mouse blood assessed per gram of tissue at 14.8 kBq, iv after 30 mins; format: ADME, organism-based; conditions: in vivo, 0.5 h; outline: as §1
Kidney [7] = test: Biodistribution in ddY mouse kidney assessed per gram of tissue at 14.8 kBq, iv after 0.5 mins; format: ADME, organism-based; conditions: in vivo; outline: as §1
Heart [8] = test: Biodistribution in ddY mouse heart assessed per gram of tissue at 14.8 kBq, iv after 180 mins; format: ADME, organism-based; conditions: in vivo, 3 h; outline: as §1
Blood [9] = test: Biodistribution in ddY mouse blood assessed per gram of tissue at 14.8 kBq, iv after 180 mins; format: ADME, organism-based; conditions: in vivo, 3 h; outline: as §1
Lung [10] = test: Biodistribution in ddY mouse lung assessed per gram of tissue at 14.8 kBq, iv after 60 mins; format: ADME, organism-based; conditions: in vivo, 1 h; outline: as §2
Liver [11] = test: Biodistribution in ddY mouse liver assessed per gram of tissue at 14.8 kBq, iv after 5 mins; format: ADME, organism-based; conditions: in vivo; outline: as §1
Liver [12] = test: Biodistribution in ddY mouse liver assessed per gram of tissue at 14.8 kBq, iv after 180 mins; format: ADME, organism-based; conditions: in vivo, 3 h; outline: as §1
Brain [13] = test: Biodistribution in ddY mouse brain assessed per gram of tissue at 14.8 kBq, iv after 5 mins; format: ADME, organism-based; conditions: in vivo; outline: as §1
Liver [14] = test: Biodistribution in ddY mouse liver assessed per gram of tissue at 14.8 kBq, iv after 30 mins; format: ADME, organism-based; conditions: in vivo, 0.5 h; outline: as §1
Lung [15] = test: Biodistribution in ddY mouse lung assessed per gram of tissue at 14.8 kBq, iv after 30 mins; format: ADME, organism-based; conditions: in vivo, 0.5 h; outline: as §2
Spleen [16] = test: Biodistribution in ddY mouse spleen assessed per gram of tissue at 14.8 kBq, iv after 0.5 mins; format: ADME, organism-based; conditions: in vivo; outline: as §2
Brain [17] = test: Biodistribution in ddY mouse brain assessed per gram of tissue at 148 kBq, iv after 180 mins in presence of 50 mg/kg, iv of cyclosporin A administered 30 mins before compound challenge (reference value: 0.50 +/- 0.04 %); format: ADME, organism-based; design: dose 50 mg/kg, route intravenous; conditions: in vivo, 3 h
Spleen [18] = test: Biodistribution in ddY mouse spleen assessed per gram of tissue at 14.8 kBq, iv after 30 mins; format: ADME, organism-based; conditions: in vivo, 0.5 h; outline: as §2
Brain [19] = test: Biodistribution in ddY mouse brain assessed per gram of tissue at 14.8 kBq, iv after 60 mins; format: ADME, organism-based; conditions: in vivo, 1 h; outline: as §1
Brain [20] = test: Biodistribution in ddY mouse brain assessed per gram of tissue at 14.8 kBq, iv after 180 mins; format: ADME, organism-based; conditions: in vivo, 3 h; outline: as §1
Stomach [21] = test: Biodistribution in ddY mouse stomach assessed per gram of tissue at 14.8 kBq, iv after 60 mins; format: ADME, organism-based; conditions: in vivo, 1 h; outline: as §2
Stomach [22] = test: Biodistribution in ddY mouse stomach assessed per gram of tissue at 14.8 kBq, iv after 360 mins; format: ADME, organism-based; conditions: in vivo, 6 h; outline: as §2
Blood [23] = test: Biodistribution in ddY mouse blood assessed per gram of tissue at 148 kBq, iv after 180 mins in presence of 50 mg/kg, iv of cyclosporin A administered 30 mins before compound challenge (reference value: 0.78 +/- 0.27 %); format: ADME, organism-based; design: dose 50 mg/kg, route intravenous; conditions: in vivo, 3 h
Heart [24] = test: Biodistribution in ddY mouse heart assessed per gram of tissue at 14.8 kBq, iv after 5 mins; format: ADME, organism-based; conditions: in vivo; outline: as §1
Stomach [25] = test: Biodistribution in ddY mouse stomach assessed per gram of tissue at 14.8 kBq, iv after 180 mins; format: ADME, organism-based; conditions: in vivo, 3 h; outline: as §2
Brain [26] = test: Biodistribution in ddY mouse brain assessed per gram of tissue at 14.8 kBq, iv after 0.5 mins; format: ADME, organism-based; conditions: in vivo; outline: as §1
Pancreas [27] = test: Biodistribution in ddY mouse pancreas assessed per gram of tissue at 14.8 kBq, iv after 180 mins; format: ADME, organism-based; conditions: in vivo, 3 h; outline: as §2
Brain [28] = test: Biodistribution in ddY mouse brain assessed per gram of tissue at 14.8 kBq, iv after 30 mins; format: ADME, organism-based; conditions: in vivo, 0.5 h; outline: as §1
Liver [29] = test: Biodistribution in ddY mouse liver assessed per gram of tissue at 148 kBq, iv after 180 mins in presence of 50 mg/kg, iv of cyclosporin A administered 30 mins before compound challenge (reference value: 16.20 +/- 1.34 %); format: ADME, organism-based; design: dose 50 mg/kg, route intravenous; conditions: in vivo, 3 h
Pancreas [30] = test: Biodistribution in ddY mouse pancreas assessed per gram of tissue at 14.8 kBq, iv after 5 mins; format: ADME, organism-based; conditions: in vivo; outline: as §2
Lung [31] = test: Biodistribution in ddY mouse lung assessed per gram of tissue at 14.8 kBq, iv after 180 mins; format: ADME, organism-based; conditions: in vivo, 3 h; outline: as §2
Pancreas [32] = test: Biodistribution in ddY mouse pancreas assessed per gram of tissue at 14.8 kBq, iv after 60 mins; format: ADME, organism-based; conditions: in vivo, 1 h; outline: as §2
Lung [33] = test: Biodistribution in ddY mouse lung assessed per gram of tissue at 14.8 kBq, iv after 360 mins; format: ADME, organism-based; conditions: in vivo, 6 h; outline: as §2
Kidney [34] = test: Biodistribution in ddY mouse kidney assessed per gram of tissue at 14.8 kBq, iv after 360 mins; format: ADME, organism-based; conditions: in vivo, 6 h; outline: as §1
Pancreas [35] = test: Biodistribution in ddY mouse pancreas assessed per gram of tissue at 14.8 kBq, iv after 360 mins; format: ADME, organism-based; conditions: in vivo, 6 h; outline: as §2
Spleen [36] = test: Biodistribution in ddY mouse spleen assessed per gram of tissue at 14.8 kBq, iv after 360 mins; format: ADME, organism-based; conditions: in vivo, 6 h; outline: as §2
Stomach [37] = test: Biodistribution in ddY mouse stomach assessed per gram of tissue at 14.8 kBq, iv after 30 mins; format: ADME, organism-based; conditions: in vivo, 0.5 h; outline: as §2
Heart [38] = test: Biodistribution in ddY mouse heart assessed per gram of tissue at 14.8 kBq, iv after 0.5 mins; format: ADME, organism-based; conditions: in vivo; outline: as §1
Spleen [39] = test: Biodistribution in ddY mouse spleen assessed per gram of tissue at 14.8 kBq, iv after 60 mins; format: ADME, organism-based; conditions: in vivo, 1 h; outline: as §2
Liver [40] = test: Biodistribution in ddY mouse liver assessed per gram of tissue at 14.8 kBq, iv after 0.5 mins; format: ADME, organism-based; conditions: in vivo; outline: as §1
Brain [41] = test: Biodistribution in ddY mouse brain assessed per gram of tissue at 14.8 kBq, iv after 360 mins; format: ADME, organism-based; conditions: in vivo, 6 h; outline: as §1
Heart [42] = test: Biodistribution in ddY mouse heart assessed per gram of tissue at 14.8 kBq, iv after 60 mins; format: ADME, organism-based; conditions: in vivo, 1 h; outline: as §1
Intestine [43] = test: Biodistribution in ddY mouse intestine assessed per gram of tissue at 14.8 kBq, iv after 60 mins; format: ADME, organism-based; conditions: in vivo, 1 h; outline: as §1
Liver [44] = test: Biodistribution in ddY mouse liver assessed per gram of tissue at 14.8 kBq, iv after 60 mins; format: ADME, organism-based; conditions: in vivo, 1 h; outline: as §2
Intestine [45] = test: Biodistribution in ddY mouse intestine assessed per gram of tissue at 14.8 kBq, iv after 180 mins; format: ADME, organism-based; conditions: in vivo, 3 h; outline: as §1

Compound: Oc1ccc2nc(CN3CCC(Cc4ccc([125I])cc4)CC3)[nH]c2c1
- Drug uptake (Blood [1]): 1.15 % ID/g
- Drug uptake (Kidney [2]): 7.74 % ID/g
- Drug uptake (Brain [3]): 0.57 % ID/g
- Drug uptake (Heart [4]): 1.58 % ID/g
- Drug uptake (Stomach [5]): 0.72 % ID/g
- Drug uptake (Blood [6]): 0.67 % ID/g
- Drug uptake (Kidney [7]): 5.35 % ID/g
- Drug uptake (Heart [8]): 1.58 % ID/g
- Drug uptake (Blood [9]): 0.3 % ID/g
- Drug uptake (Lung [10]): 7.54 % ID/g
- Drug uptake (Liver [11]): 25.03 % ID/g
- Drug uptake (Liver [12]): 32.22 % ID/g
- Drug uptake (Brain [13]): 0.42 % ID/g
- Drug uptake (Liver [14]): 28.99 % ID/g
- Drug uptake (Lung [15]): 8.16 % ID/g
- Drug uptake (Spleen [16]): 0.5 % ID/g
- Drug uptake (Brain [17]): 0.66 % ID/g
- Drug uptake (Spleen [18]): 5.91 % ID/g
- Drug uptake (Brain [19]): 0.48 % ID/g
- Drug uptake (Brain [20]): 0.56 % ID/g
- Drug uptake (Stomach [21]): 2.16 % ID/g
- Drug uptake (Stomach [22]): 2.17 % ID/g
- Drug uptake (Blood [23]): 0.52 % ID/g
- Drug uptake (Heart [24]): 5.39 % ID/g
- Drug uptake (Stomach [25]): 2.51 % ID/g
- Drug uptake (Brain [26]): 0.21 % ID/g
- Drug uptake (Pancreas [27]): 6.53 % ID/g
- Drug uptake (Brain [28]): 0.44 % ID/g
- Drug uptake (Liver [29]): 15.2 % ID/g
- Drug uptake (Pancreas [30]): 5.74 % ID/g
- Drug uptake (Lung [31]): 4.75 % ID/g
- Drug uptake (Pancreas [32]): 6.35 % ID/g
- Drug uptake (Lung [33]): 3.44 % ID/g
- Drug uptake (Kidney [34]): 5.46 % ID/g
- Drug uptake (Pancreas [35]): 8.76 % ID/g
- Drug uptake (Spleen [36]): 3.79 % ID/g
- Drug uptake (Stomach [37]): 2.54 % ID/g
- Drug uptake (Heart [38]): 1.47 % ID/g
- Drug uptake (Spleen [39]): 4.65 % ID/g
- Drug uptake (Liver [40]): 14.68 % ID/g
- Drug uptake (Brain [41]): 0.55 % ID/g
- Drug uptake (Heart [42]): 1.87 % ID/g
- Drug uptake (Intestine [43]): 2.35 % ID/g
- Drug uptake (Liver [44]): 30.5 % ID/g
- Drug uptake (Intestine [45]): 4.55 % ID/g
